One data set concerns HUA mice. In words: In vivo anti-hyperuricemia study. Details: species or system KM mice. The note with it: for serum UA level vs HUA group: gavage once daily, 5 mg/kg FEB, 10 mg/kg OBB, 1, 2, 4 mg/kg OBB-HP-β-CD SDDS. Summed up: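 KM mice (male, 20 ± 2 g, 4 weeks, SPF) were acclimatised ≥7 days at 24 ± 1°C, n = 10/group. Hyperuricemia was induced daily for 10 days with PO 300 mg/kg i.p. plus HX 300 mg/kg oral. Test compound was gavaged 1 h post-challenge, once daily for 7 days. Kidneys were taken 1 h after the last dose, fixed 24 h in 4% PFA, paraffin-embedded, sectioned at 4 μm, H&E-stained and blind-scored at 200× (n = 3).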

Data set [1] in a line: Appearance and solubility of prepared samples in water. It counts as physicochemical.
For data set [2] the following is noted: previous study; cited from earlier work.
The conditions of data set [3]: previous study; cited from earlier work. The source holds these as a separate data set.
Data set [4] in a line: Solubility test of OBB in different dissolution media and excipient solutions. Format: physicochemical. The note with it: for Solubility: 25°C, shaken 24 h. Summed up: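 Excess test compound was added to each medium, with solid excipients made up as 25 mg/mL aqueous solutions. Samples were shaken at 90 rpm and 25°C for 24 h to reach equilibrium. They were then centrifuged (9000 ×g, 20 min), and the supernatant was filtered (0.22 µm), diluted and quantified by HPLC. HPLC used a C18 column with methanol-water 70:30 and 0.1% formic acid, isocratic at 1.0 mL/min, 30°C.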

Data set [5] can be described thus: Pharmacokinetic study in rats. Format: in vivo. The note with it: male, Sprague Dawley, rat, blood, oral, 50 mg/kg. Summed up: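 Male Sprague Dawley rats (200–240 g) were fasted overnight with free water and dosed in groups of 6. Dose was 50 mg/kg test compound, given p.o. as raw material or as HP-β-CD supersaturated formulation, or i.v. as formulation. Heparinized orbital blood was drawn at 0.083–24 h. Acetonitrile protein precipitation with piperine internal standard; centrifuged 2000 ×g, 10 min; residue redissolved in methanol, filtered; HPLC.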

Converted amounts (≈) assume the structure as drawn.

Consider `Cc1nc(-c2ccc(OCC(C)C)c(C#N)c2)sc1C(=O)O` [FEB, febuxostat, reference compound], for which, in the data set with HUA mice, the “renal histopathological damage (H&E) vs HUA group” value is reported as “effectively ameliorated” and the “serum UA level vs HUA group” value is “significantly decreased”.
Broadly, the solubility is the concentration that dissolves in the medium under given conditions. For orientation: bioavailability means dose-corrected exposure relative to a reference, in per cent. Lower therefore signals poor availability. For the molecule `COc1ccc2cc3n(c(=O)c2c1OC)CCc1cc2c(cc1-3)OCO2` [OBB, Oxyberberine], the “appearance after addition of water and sufficient stirring” value in data set [1] is reported as “remained cloudy”. The safety profile entry in data set [2] is reported as “favorable safety profile”. Moreover, the anti-hyperuricemic activity entry in data set [3] is reported as “comparable to the first-line agent febuxostat”. Besides, in the data set with HUA mice, the “renal histopathological damage (H&E) vs HUA group” value is “effectively ameliorated” and the “serum UA level vs HUA group” value is “significantly decreased”. In data set [4] (artificial gastric fluid), this molecule gave a solubility at 24 h of approximately 0.32 µg/mL (≈ 0.911 µM). The Solubility entry in data set [4] (artificial intestinal fluid) is “completely insoluble”. For the same molecule, in data set [4] (water), the Solubility result is “completely insoluble”. The same molecule showed a bioavailability in data set [5] of 1.55%.
